Experimental data pooled from the literature.
Protocols differ between the studies behind these lines.
Target: Tyrosine-protein kinase Lck (LCK, Homo sapiens, UniProt P06239)

SMILES | observed | technique | tested at | remaining binding [%]
CN([C@@H]1CCc2c(CC(=O)O)c3cc(S(C)(=O)=O)ccc3n2C1)S(=O)(=O)c1ccc(F)cc1 | cell-free assay | competition with immobilised ligand | 1 µM | 100
O=C(c1ccc(Nc2ncc(Cl)c(-c3cc4ccccc4s3)n2)cc1)N1CCC(N2CCCC2)CC1 | binding | competition with immobilised ligand | 1 µM | 21
c1cncc(-c2cccc(Nc3nccc(NC4CCCCC4)n3)c2)c1 | binding | competition with immobilised ligand | 10 µM | 6.6
O=C(NCC1CCOCC1)c1n[nH]cc1NC(=O)c1c(F)cccc1F | binding | competition with immobilised ligand | 1 µM | 100
CC1=C(C#N)[C@@H](c2ccc3[nH]nc(C)c3c2)C(C#N)=C(c2ccc(Cl)cc2)N1 | cell-free assay | competition with immobilised ligand | 1 µM | 100
C[C@@H]1CCN(c2nccc(-c3cnn4ncccc34)n2)C1 | binding | – | 1 µM | 93
CCCOc1ccc([C@@H]2[C@@H](C(=O)O)[C@H](c3ccc4c(c3)OCO4)CN2CC(=O)Nc2c(CC)cccc2CC)cc1 | cell-free assay | competition with immobilised ligand | 1 µM | 100
CN(CCCC(F)(F)F)c1nccc(-c2cnn3ncccc23)n1 | binding | – | 1 µM | 89
COc1cnc(Nc2cccc(S(N)(=O)=O)c2)nc1N1CCN(c2ccccc2)C(=O)C1 | binding | competition with immobilised ligand | 1 µM | 100
CNCc1ccccc1-c1csc([C@H](C)Nc2nc(C)nc3cc(OC)c(OC)cc23)c1 | cell-free assay | competition with immobilised ligand | 1 µM | 100
C[C@@H](c1ccc(-n2cnc3c(N)ncnc32)cc1)N1CCc2nn(C)c(Cc3ccccc3)c2C1=O | binding | competition with immobilised ligand | 0.1 µM | 94
N#Cc1ccc(Nc2ccc3[nH]c(=O)[nH]c3c2)c(Cl)c1 | cell-free assay | competition with immobilised ligand | 1 µM | 100
O=C(c1ccc(Nc2nccc(-c3cc4ccccc4s3)n2)cc1)N1CCC(N2CCCC2)CC1 | binding | competition with immobilised ligand | 1 µM | 34
Nc1ncc2c(n1)-c1c([nH]c3ccc(C#CC4CC4)cc13)CCCC2 | binding | competition with immobilised ligand | 1 µM | 100
Cc1cnc(Nc2ccc(C(=O)N3CCC(N4CCCC4)CC3)cc2)nc1-c1cc2ccccc2s1 | binding | competition with immobilised ligand | 1 µM | 2.7
F[C@@H]1CCN(c2nccc(-c3cnn4ncccc34)n2)C1 | binding | – | 1 µM | 100
